ChEMBL document CHEMBL1146843, “Synthesis and properties of benzo[a]phenoxazinium chalcogen analogues as novel broad-spectrum antimicrobial photosensitizers” (J Med Chem, 2006)

Experiments:
Escherichia coli [1] = experiment: Photodynamic inactivation of Escherichia coli ATCC 25922 at the fluence of 80 J/cm2 light at 5 uM after 10 mins; assay type: functional
Summary of the method: (§1)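 Exponential cultures were used: bacteria about 10^8 cells/mL in BHI, Candida in YM. Cells were dark-incubated with dye for 10 min at room temperature, then washed and resuspended in PBS without Ca2+/Mg2+. Illumination used 30-nm band-pass red light (630, 652 or 660 ± 15 nm per dye) at 60–100 mW/cm2 and room temperature. Ten-fold serial dilutions were plated on BHI agar at 37 °C overnight. CFU survival was expressed relative to untreated cells, in triplicate.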

Candida albicans [2] = experiment: Cellular uptake in Candida albicans ATCC 18804 at 20 uM after 10 mins; assay type: functional, organism-based
Summary of the method: (§2)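 Exponential-phase cells (bacteria in BHI, yeast in YM, 37 °C, 150 rpm) were incubated with dye in the dark for 10 min at room temperature. Centrifugation at 1550g for 6 min removed unbound dye, and pellets were resuspended in PBS without Ca2+/Mg2+. Pellets were dissolved in 10% SDS for ≥24 h. Fluorescence peak height was read at the dye-specific excitation and emission, against SDS calibration curves. Means of three experiments.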

Candida albicans [3] = experiment: Photodynamic inactivation of Candida albicans ATCC 18804 at the fluence of 80 J/cm2 light at 20 uM after 10 mins; assay type: functional; summary of the method: as §1
[4] = Partition coefficient, log P at pH 7.4; assay type: physicochemical; conditions: octanol/water
Enterococcus faecalis [5] = experiment: Photodynamic inactivation of Enterococcus faecalis ATCC 29212 at the fluence of 80 J/cm2 light at 2 uM after 10 mins; assay type: functional; summary of the method: as §1
Candida albicans [6] = experiment: Photodynamic inactivation of Candida albicans ATCC 18804 at the fluence of 64 J/cm2 light at 20 uM after 10 mins; assay type: functional; summary of the method: as §1
Escherichia coli [7] = experiment: Photodynamic inactivation of Escherichia coli ATCC 25922 at the fluence of 64 J/cm2 light at 5 uM after 10 mins; assay type: functional; summary of the method: as §1
Enterococcus faecalis [8] = experiment: Photodynamic inactivation of Enterococcus faecalis ATCC 29212 at the fluence of 64 J/cm2 light at 2 uM after 10 mins; assay type: functional; summary of the method: as §1
Escherichia coli [9] = experiment: Cellular uptake in Escherichia coli ATCC 25922 at 5 uM after 10 mins; assay type: functional, organism-based; summary of the method: as §2
Enterococcus faecalis [10] = experiment: Cellular uptake in Enterococcus faecalis ATCC 29212 at 2 uM after 10 mins; assay type: functional, organism-based; summary of the method: as §2
Escherichia coli [11] = experiment: Photodynamic inactivation of Escherichia coli ATCC 25922 at the fluence of 32 J/cm2 light at 5 uM after 10 mins; assay type: functional; summary of the method: as §1
Enterococcus faecalis [12] = experiment: Photodynamic inactivation of Enterococcus faecalis ATCC 29212 at the fluence of 8 J/cm2 light at 2 uM after 10 mins; assay type: functional; summary of the method: as §1
Candida albicans [13] = experiment: Photodynamic inactivation of Candida albicans ATCC 18804 at the fluence of 4 J/cm2 light at 20 uM after 10 mins; assay type: functional; summary of the method: as §1

Compound | Activity (Escherichia coli [1]) [%] | Drug uptake (Candida albicans [2]) [%] | Activity (Candida albicans [3]) [%] | logD [4] | Activity (Enterococcus faecalis [5]) [%] | Activity (Candida albicans [6]) [%] | Activity (Escherichia coli [7]) [%] | Activity (Enterococcus faecalis [8]) [%] | Drug uptake (Escherichia coli [9]) [%] | Drug uptake (Enterococcus faecalis [10]) [%] | Activity (Escherichia coli [11]) [%] | Activity (Enterococcus faecalis [12]) [%] | Activity (Candida albicans [13]) [%]
CC/N=c1/cc2oc3cc(N(CC)CC)ccc3nc-2c2ccccc12.Cl | 90 | 75 | >97 | 2.69 | 95 | – | – | – | – | – | – | – | –
CC/N=c1/cc2sc3cc(N(CC)CC)ccc3nc-2c2ccccc12.Cl | – | – | – | 2.76 | – | >98 | >99 | >99.9 | 75 | – | – | – | –
CC/N=c1/cc2[se]c3cc(N(CC)CC)ccc3nc-2c2ccccc12.Cl | – | – | – | 2.08 | – | – | – | – | – | 75 | >100 | >99.999 | > 99
